TROY NFkB inh = inhibitors of TROY-driven NF-kB signaling, primary screen, Q293 LMP1-TROYcd cells, NF-kB luciferase, uHTS. Q293 LMP1-TROYcd NF-kB luciferase reporter, 4 h. inhibition, % at 10 µM. actives 0.98% (n = 360,000). AID 1347056, 2019;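 active means compounds whose plate-normalised and pattern-corrected inhibition of the luciferase reporter signal at the single screening dose is 50% or more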
HIF activator = HIF pathway transcriptional activators, primary screen, cell-based, U2OS HRE-luciferase, luminescence. actives 0.32% (n = 300,000). activation, % at 7.5 µM (by protocol). U2OS HRE-luciferase reporter; normalized: DMSO 0%, desferrioxamine 100%. AID 1910, 2009;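 active means mean activation of at least 10% of the iron chelator positive control signal, with at least half of replicates also reaching 10%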
NR2E3 ag-1 = inhibitors of NR2E3-RetCOR corepressor binding, primary screen, NR2E3 agonist project, biochemical, TR-FRET, GST-NR2E3, biotin-RetCOR. actives 0.12% (n = 320,000). Photoreceptor-specific nuclear receptor (Homo sapiens), Q9Y5X4. inhibition of corepressor binding, % at 4.78 µM. 1536-well;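 active means percent inhibition above the cutoff of mean plus 3 SD of all tested compounds, set per screening campaign, cut at about 20% in these data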;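 further: 0% = DMSO wells and 100% = biotin wells as full block of FRET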
Target sequence (Q9Y5X4 whole entry, looked up): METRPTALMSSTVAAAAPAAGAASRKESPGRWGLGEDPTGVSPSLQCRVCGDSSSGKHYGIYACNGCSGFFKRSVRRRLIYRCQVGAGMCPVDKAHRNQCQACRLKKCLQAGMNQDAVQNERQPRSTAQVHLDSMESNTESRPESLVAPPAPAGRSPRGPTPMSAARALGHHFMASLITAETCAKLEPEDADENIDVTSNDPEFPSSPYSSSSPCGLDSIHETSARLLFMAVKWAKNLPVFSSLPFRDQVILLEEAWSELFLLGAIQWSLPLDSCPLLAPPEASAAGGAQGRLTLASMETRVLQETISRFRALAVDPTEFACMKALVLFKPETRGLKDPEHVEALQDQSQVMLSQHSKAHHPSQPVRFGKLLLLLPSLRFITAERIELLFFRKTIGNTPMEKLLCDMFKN
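System: GST-NR2E3 and biotin-RetCOR proteins; probe or stimulus: 7 nM biotin-RetCOR; doses: compound at 4.8 µM, single dose; schedule: Compound–protein incubation for 5 h at 4 °C; detection: time-resolved FRET; read-out: percent inhibition; controls: biotin wells as high control, 0.6% DMSO wells as low control; format: 1536-well plates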
LMP1 NFkB inh = EBV LMP1-driven NF-kappaB luciferase reporter inhibitors, primary screen, cell-based, luminescence, single point. actives 0.69% (n = 350,000). inhibition, % at 12.5 µM. LMP1-induced NF-kappaB luciferase reporter cells; in the data active means inhibition above about 41%;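 further: 0% = neutral control wells and 100% = reference inhibitor control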
NR2E3 ag-2 = NR2E3 agonists in two-hybrid cells, primary screen, cell-based, luminescence, CHO-S, Gal4-NCOR/VP16-NR2E3; Photoreceptor-specific nuclear receptor (Homo sapiens), Q9Y5X4; luciferase; inhibition of corepressor binding, % at 3.98 µM; actives 0.35% (n = 360,000); AID 602229, 2012;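 active means inhibition above the mean of all tested compounds plus 3 SD, cut at about 70% in these data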;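 further: 0% = DMSO with NR2E3 transfected cells and 100% = cells lacking NR2E3 construct; higher means lower luciferase signal from less NR2E3 corepressor binding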
* hit, by the source's call. Hits are enriched below; roughly 2% of the tested compounds scored in any of these assays.

`O=C(c1cc2sccc2n1Cc1ccccc1)N1CCN(c2nc3ccccc3s2)CC1` gave TROY NFkB inh -1.6, HIF activator 1.9, NR2E3 ag-1 2.6, LMP1 NFkB inh 26.2 and NR2E3 ag-2 79.6*.
Screening CCC(Sc1nc2ncccc2[nH]1)C(=O)NCCc1ccccc1 (configuration not stated) returned TROY NFkB inh -11.1, HIF activator -0.4, NR2E3 ag-1 1.5, LMP1 NFkB inh -1.2 and NR2E3 ag-2 -9.2.
Cc1ccc(-n2nc3cc(C)c(NC(=S)NC(=O)/C=C/c4ccco4)cc3n2)cc1 was read as TROY NFkB inh 69.4*, HIF activator 0.5, NR2E3 ag-1 3.3, LMP1 NFkB inh -60.0 and NR2E3 ag-2 -30.6.
`Cc1nn(C)c(C)c1/C=C/C(=O)O` gave TROY NFkB inh 1.7, HIF activator -0.4, NR2E3 ag-1 -4.4, LMP1 NFkB inh -4.2 and NR2E3 ag-2 9.2.
`COc1ccc(C(=O)O/N=C(\N)c2ccccc2)c(OC)c1` gave TROY NFkB inh 76.6*, HIF activator -2.6, NR2E3 ag-1 1.3, LMP1 NFkB inh 34.4 and NR2E3 ag-2 -43.6.
For Cc1ccc(NC(=O)C2Cc3ccccc3CN2C(=O)c2ccco2)cc1S(=O)(=O)N(C)C (configuration not stated) the results were TROY NFkB inh 71.7*, HIF activator 1.4, NR2E3 ag-1 3.1, LMP1 NFkB inh -2.9 and NR2E3 ag-2 -44.4.
For CCOC(=O)c1ccc(NC(=S)N2CCSC2c2ccc(OC)cc2)cc1 (configuration not stated) the results were TROY NFkB inh 5.3, HIF activator -4.6, NR2E3 ag-1 0.1, LMP1 NFkB inh 66.9* and NR2E3 ag-2 -25.6.
Screening O=C(C1CC1)N1CCc2cc(S(=O)(=O)NCCCN3CCCCC3)ccc21 returned TROY NFkB inh 6.6, HIF activator -0.2, NR2E3 ag-1 -2.6, LMP1 NFkB inh -2.9 and NR2E3 ag-2 -4.8.
For O=C(N/N=C/c1ccc[nH]1)c1ccc([N+](=O)[O-])cc1 the results were TROY NFkB inh -0.3, HIF activator 0.6, NR2E3 ag-1 2.0, LMP1 NFkB inh -6.2 and NR2E3 ag-2 -22.1.
Screening O=C(CCl)N(O)c1ccc(C=Cc2ccccc2)cc1 returned TROY NFkB inh -46.4, LMP1 NFkB inh 53.0* and NR2E3 ag-2 -62.1.
CSCCC(NC(=O)c1ccccc1Br)C(=O)N1CCN(C(C)=O)CC1 (configuration not stated) was read as TROY NFkB inh -4.2, NR2E3 ag-1 2.7, LMP1 NFkB inh -0.1 and NR2E3 ag-2 -15.9.
Screening c1ccc2sc(Sc3ncnc4sccc34)nc2c1 returned TROY NFkB inh 17.1, HIF activator 0.0, NR2E3 ag-1 3.3, LMP1 NFkB inh 6.7 and NR2E3 ag-2 13.9.
O=C(NNc1nc2ccccc2s1)Nc1ccc(F)cc1 was read as TROY NFkB inh 44.7, HIF activator 3.1, NR2E3 ag-1 -1.9, LMP1 NFkB inh -7.9 and NR2E3 ag-2 -48.0.
For Cc1nc(-n2[nH]c3c(c2=O)CCCC3)[nH]c(=O)c1Cc1ccccc1 the results were TROY NFkB inh 0.1, HIF activator 12.5*, NR2E3 ag-1 -3.1, LMP1 NFkB inh 22.7 and NR2E3 ag-2 22.4.
Screening Cc1cc(O)c(C2=Nc3ccccc3SC(c3ccc(Cl)cc3)C2)c(=O)o1 (configuration not stated) returned TROY NFkB inh 75.0*, HIF activator 2.4, NR2E3 ag-1 -2.4, LMP1 NFkB inh 9.8 and NR2E3 ag-2 -29.3.
Cc1cccc(C(=O)NCC(=O)OCC(=O)c2cc(C)n(CC3CCCO3)c2C)c1 (configuration not stated) was read as TROY NFkB inh 79.8*, HIF activator 0.0, NR2E3 ag-1 -2.0, LMP1 NFkB inh 7.7 and NR2E3 ag-2 3.9.
`CCC1CCc2sc(C(=O)NNC(=O)c3ccncc3)cc2C1` (configuration not stated) gave TROY NFkB inh -25.3, HIF activator -0.1, NR2E3 ag-1 -3.1, LMP1 NFkB inh 2.2 and NR2E3 ag-2 -7.5.
`CC(C)(C)C(=O)COC(=O)c1c2c(nc3ccccc13)CCC2` gave TROY NFkB inh -12.7, HIF activator 0.1, NR2E3 ag-1 1.5, LMP1 NFkB inh -10.9 and NR2E3 ag-2 -7.9.
`O=C1NC[C@H](CCCCN2CCN(Cc3ccccc3)C(=O)C2=O)N(Cc2ccccc2)C1=O` gave TROY NFkB inh 8.4 and NR2E3 ag-2 4.5.
Screening CCNC(=S)NNC(=O)c1cc(-c2ccc(OCC)cc2)nc2ccccc12 returned TROY NFkB inh -3.2, HIF activator -2.3, NR2E3 ag-1 1.1, LMP1 NFkB inh 57.0* and NR2E3 ag-2 -119.7.
Screening N#C/C(=C\c1cccc([N+](=O)[O-])c1)c1nnc2n1CCCCC2 returned TROY NFkB inh 82.3*, HIF activator -0.6, NR2E3 ag-1 2.0, LMP1 NFkB inh 7.4 and NR2E3 ag-2 0.9.
Screening O=C(CSc1ccc(F)cc1)N1CCOCC1 returned TROY NFkB inh -10.5, HIF activator 1.1, NR2E3 ag-1 -2.9, LMP1 NFkB inh -0.2 and NR2E3 ag-2 -15.0.
For O=C(Cc1cccc2ccccc12)Nc1ccc(-c2cc3ccccc3oc2=O)cc1 the results were TROY NFkB inh 57.6*, HIF activator -0.8, NR2E3 ag-1 2.1, LMP1 NFkB inh 54.8* and NR2E3 ag-2 38.9.
`COc1cc(OC)cc(C(=O)OCC(=O)c2cc(C)n(CC3CCCO3)c2C)c1` (configuration not stated) gave TROY NFkB inh -9.0, NR2E3 ag-1 2.4, LMP1 NFkB inh 1.3 and NR2E3 ag-2 -2.6.
Screening COc1ccc(NC(=O)Nc2ccc(Br)cn2)cc1 returned TROY NFkB inh -39.2, HIF activator 40.4*, NR2E3 ag-1 9.7, LMP1 NFkB inh -19.8 and NR2E3 ag-2 -23.2.
For Nc1c(C(=O)NCCN2CCOCC2)c2nc3ccccc3nc2n1CCc1ccccc1 the results were TROY NFkB inh 69.1*, HIF activator -0.3, NR2E3 ag-1 0.2, LMP1 NFkB inh 14.9 and NR2E3 ag-2 -18.4.
For Cn1cc(S(=O)(=O)Nc2ccc3c(c2)OCCO3)cn1 the results were TROY NFkB inh 62.3*, HIF activator -0.6, NR2E3 ag-1 8.3, LMP1 NFkB inh 9.1 and NR2E3 ag-2 -6.6.
For O=[N+]([O-])c1ccc(O)c(/C=N/Nc2ncnc3c2cnn3-c2ccccc2)c1 the results were TROY NFkB inh 6.7, HIF activator 0.3, LMP1 NFkB inh 46.6* and NR2E3 ag-2 4.1.
For CC(C)(CNCc1ccccc1)NS(=O)(=O)c1ccc(Cl)cc1 the results were TROY NFkB inh -1.2, LMP1 NFkB inh -0.6 and NR2E3 ag-2 -18.1.
`CCCOc1ccc(/C=N/Nc2ccccc2[N+](=O)[O-])c(O)c1` gave TROY NFkB inh 90.5*, HIF activator -0.8, NR2E3 ag-1 1.5, LMP1 NFkB inh 24.5 and NR2E3 ag-2 2.0.

Screening data deposited in PubChem BioAssay by several laboratories.
